Active and inactive are the calls of the source. The calls are words filed in the database; no cut-off is given here.
Tests used:
[1] = biological target: RAC-alpha serine/threonine-protein kinase (Homo sapiens) (UniProt P31749); experiment: Inhibition of Akt phosphorylation at Ser473 in human NCI-H460 cells at 0 to 20 uM for 24 hrs by Western blot analysis; assay type: cell-based
Method in brief: (§1)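 H460 cells were seeded at 5 × 10^5/well, left overnight, then exposed to 0−20 μM for 24 h. Lysis used Tris-HCl pH 7.5 buffer with Triton X-100, vanadate, NaF, PMSF and protease inhibitors, 40 min on ice. 60 μg protein per lane was run on 10% SDS-PAGE and blotted to nitrocellulose. Primary antibody overnight at 4 °C, then HRP secondary. Chemiluminescence, densitometry, β-actin loading control.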

[2] = tested on: NCI-H460; experiment: Inhibition of human NCI-H460 cells migration at 5 uM after 24 hrs by wound healing assay; assay type: functional; conditions: NCI-H460, 24 h
Method in brief: (§2)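 H460 cells were seeded at 2.5 × 10^5/well and grown to a monolayer, then scratched with a 1 mm tip and washed with PBS. They were kept in serum-free RPMI with 0−20 μM for 24 h, or ± 20 μM for 24, 48 and 72 h. The wound was photographed, and migration was calculated as the change in wound space divided by that of control. Mean ± SD, n = 4.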

[3] = tested on: NCI-H460; experiment: Inhibition of human NCI-H460 cells migration at 20 uM after 24 hrs by Boyden chamber assay relative to control; assay type: functional
Method in brief: (§3)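 For the Boyden chamber, H460 cells at 5 × 10^4/well were placed on the upper side of an 8 μm Transwell filter in RPMI with 0.1% FBS plus compound (0−20 μM) for 24 h, with 10% FBS below. Non-migrated cells were swabbed off, and underside cells were stained with 10 μg/mL Hoechst 33342 for 30 min and counted per field. n = 4.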

[4] = tested on: NCI-H460; experiment: Inhibition of human NCI-H460 cells migration after 24 to 72 hrs by wound healing assay; assay type: functional, cell-based; method in brief: as §2
[5] = tested on: NCI-H460; experiment: Inhibition of human NCI-H460 cells migration at 20 uM by wound healing assay; assay type: functional, cell-based; conditions: TDE = time-dependent effect; method in brief: as §2
[6] = tested on: NCI-H460; experiment: Inhibition of human NCI-H460 cells migration at 10 uM after 24 hrs by wound healing assay; assay type: functional; conditions: NCI-H460, 24 h; method in brief: as §2
[7] = tested on: NCI-H292; experiment: Inhibition of human NCI-H292 cells migration at 0 to 20 uM after 24 hrs by wound healing assay; assay type: functional, cell-based
Method in brief: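 NCI-H292 cells in RPMI-1640 with 10% FBS were grown to a confluent monolayer and scratched with a 1 mm tip. They were incubated in serum-free RPMI with 0−20 μM for 24 h. The change in wound space was measured from photographs relative to untreated cells.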

[8] = tested on: NCI-H460; experiment: Cytotoxicity against human NCI-H460 cells assessed as cell viability at 500 uM for 24 hrs by MTT assay; assay type: functional; conditions: NCI-H460, 24 h, read-out: Activity
Method in brief: (§4)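 MTT was given for 4 h at 37 °C, formazan was solubilized in DMSO and absorbance taken at 570. Viability is % of untreated control. IC50 came from four independent experiments. n = 4.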

[9] = tested on: NCI-H460; experiment: Cytotoxicity against human NCI-H460 cells assessed as cell viability at < 20 uM for 24 hrs by MTT assay; assay type: functional, cell-based; method in brief: as §4
[10] = tested on: NCI-H460; experiment: Cytotoxicity against human NCI-H460 cells assessed as cell viability for 24 hrs by MTT assay; assay type: functional, cell-based; conditions: NCI-H460, 24 h; method in brief: as §4
[11] = tested on: NCI-H460; experiment: Decrease in Cdc42 expression in human NCI-H460 cells at 0 to 20 uM for 24 hrs by Western blot analysis; assay type: functional, cell-based; method in brief: as §1
[12] = tested on: NCI-H460; experiment: Inhibition of human NCI-H460 cells migration at 10 uM after 24 hrs by Boyden chamber assay relative to control; assay type: functional; method in brief: as §3
[13] = tested on: NCI-H460; experiment: Effect on Fak expression in human NCI-H460 cells at 0 to 20 uM for 24 hrs by Western blot analysis; assay type: functional, cell-based; method in brief: as §1
[14] = tested on: NCI-H460; experiment: Inhibition of human NCI-H460 cells invasion after 24 hrs by transwell assay; assay type: functional, cell-based
Method in brief: (§5)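 Matrigel-coated Transwell inserts (8 μm pore) were seeded with H460 cells at 1.5 × 10^5/well in RPMI with 0.1% FBS plus compound (0−20 μM), with 10% FBS RPMI in the lower chamber, for 24 or 48 h. Cells that invaded the underside were stained with 10 μg/mL Hoechst 33342 for 30 min and counted per field by fluorescence microscopy. n = 4.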

[15] = tested on: NCI-H460; experiment: Induction of apoptosis in human NCI-H460 cells at 50 to 100 uM for 24 hrs by Hoechst-[…]/PI staining based fluorescence microscopic analysis; assay type: functional, cell-based
Method in brief: (§6)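 They were stained with 10 μg/mL Hoechst 33342 plus 5 μg/mL propidium iodide for 30 min. Apoptotic (Hoechst-condensed) and necrotic (PI-positive) cells were scored by fluorescence microscopy as % versus untreated control.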

[16] = tested on: NCI-H460; experiment: Induction of necrosis in human NCI-H460 cells at 50 to 100 uM for 24 hrs by Hoechst-[…]/PI staining based fluorescence microscopic analysis; assay type: functional, cell-based; method in brief: as §6
[17] = tested on: NCI-H460; experiment: Inhibition of human NCI-H460 cells migration at 20 uM after 24 hrs by wound healing assay; assay type: functional; conditions: NCI-H460, 24 h; method in brief: as §2
[18] = tested on: NCI-H460; experiment: Effect on unphosphorylated Akt level in human NCI-H460 cells at 0 to 20 uM for 24 hrs by Western blot analysis; assay type: functional, cell-based; method in brief: as §1
[19] = tested on: HaCaT; experiment: Cytotoxicity against human HaCaT cells assessed as cell migration at 0 to 20 uM after 24 hrs by wound healing assay; assay type: cell-based
Method in brief: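 HaCat keratinocytes grown in DMEM with 10% FBS, 2 mM L-glutamine and penicillin/streptomycin. A confluent monolayer was scratched with a 1 mm tip, washed with PBS, and kept in serum-free medium with compound (0−20 μM) for 24 h. The wound was photographed, and the change in wound space was expressed relative to untreated cells.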

[20] = tested on: NCI-H460; experiment: Decrease in filopodia protrussions in human NCI-H460 cells at 10 to 20 uM for 24 hrs by phalloidin staining based fluorescence microscopic analysis; assay type: functional, cell-based
Method in brief: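 H460 cells were seeded at 5 × 10^4/well and treated 24 h (0−20 μM). Cells were fixed in 4% paraformaldehyde, permeabilized with 0.1% Triton X-100 and blocked with 0.2% BSA, then stained with rhodamine-phalloidin (1:100, 15 min) or Hoechst 33342. Filopodia per cell were counted by fluorescence microscopy relative to untreated cells.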

[21] = tested on: NCI-H460; experiment: Inhibition of human NCI-H460 cells invasion at 0 to 20 uM by transwell assay; assay type: functional, cell-based; conditions: TDE = time-dependent effect; method in brief: as §5
[22] = tested on: NCI-H460; experiment: Cytotoxicity against human NCI-H460 cells assessed as cell viability at 50 uM for 24 hrs by MTT assay; assay type: functional; conditions: NCI-H460, 24 h, read-out: Activity; method in brief: as §4
[23] = tested on: NCI-H460; experiment: Inhibition of human NCI-H460 cells migration at 5 uM after 24 hrs by Boyden chamber assay relative to control; assay type: functional; method in brief: as §3
[24] = biological target: Focal adhesion kinase 1 (Homo sapiens) (UniProt Q05397); experiment: Inhibition of Fak phosphorylation at Tyr397 in human NCI-H460 cells at 0 to 20 uM for 24 hrs by Western blot analysis; assay type: cell-based; method in brief: as §1
[25] = tested on: NCI-H460; experiment: Decrease in Cav-1 expression in human NCI-H460 cells at 0 to 20 uM for 24 hrs by Western blot analysis; assay type: functional, cell-based; method in brief: as §1
[26] = tested on: NCI-H460; experiment: Inhibition of human NCI-H460 cells migration overexpressing Cav-1 at 20 uM after 24 hrs by wound healing assay; assay type: functional, cell-based
Method in brief: (§7)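 H460 cells were stably transfected (Lipofectamine 2000) with Cav-1 expression, Cav-1 shRNA or control plasmid, selected with antibiotic for 30 days and pooled, then passaged twice without G418. Confluent monolayers were scratched with a 1 mm tip and treated with 20 μM for 24 h. Wound-space change was expressed relative to untreated cells. n = 4.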

[27] = tested on: NCI-H460; experiment: Inhibition of human NCI-H460 cells migration transfected with Cav-1 shRNA at 20 uM after 24 hrs by wound healing assay; assay type: functional, cell-based; method in brief: as §7
[28] = tested on: NCI-H460; experiment: Cytotoxicity against human NCI-H460 cells assessed as cell viability at 0 to 20 uM for 12 to 72 hrs by MTT assay; assay type: functional, cell-based
Method in brief: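 MTT was added for 4 h at 37 °C, formazan was dissolved in DMSO and read at 570. Viability is given as % of untreated cells. Mean ± SD, n = 4.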

[29] = tested on: NCI-H460; experiment: Cytotoxicity against human NCI-H460 cells assessed as cell viability at 100 uM for 24 hrs by MTT assay; assay type: functional; conditions: NCI-H460, 24 h, read-out: Activity; method in brief: as §4

Focal adhesion kinase 1 (Homo sapiens), sequence (Q05397 2-1052 limits assumed): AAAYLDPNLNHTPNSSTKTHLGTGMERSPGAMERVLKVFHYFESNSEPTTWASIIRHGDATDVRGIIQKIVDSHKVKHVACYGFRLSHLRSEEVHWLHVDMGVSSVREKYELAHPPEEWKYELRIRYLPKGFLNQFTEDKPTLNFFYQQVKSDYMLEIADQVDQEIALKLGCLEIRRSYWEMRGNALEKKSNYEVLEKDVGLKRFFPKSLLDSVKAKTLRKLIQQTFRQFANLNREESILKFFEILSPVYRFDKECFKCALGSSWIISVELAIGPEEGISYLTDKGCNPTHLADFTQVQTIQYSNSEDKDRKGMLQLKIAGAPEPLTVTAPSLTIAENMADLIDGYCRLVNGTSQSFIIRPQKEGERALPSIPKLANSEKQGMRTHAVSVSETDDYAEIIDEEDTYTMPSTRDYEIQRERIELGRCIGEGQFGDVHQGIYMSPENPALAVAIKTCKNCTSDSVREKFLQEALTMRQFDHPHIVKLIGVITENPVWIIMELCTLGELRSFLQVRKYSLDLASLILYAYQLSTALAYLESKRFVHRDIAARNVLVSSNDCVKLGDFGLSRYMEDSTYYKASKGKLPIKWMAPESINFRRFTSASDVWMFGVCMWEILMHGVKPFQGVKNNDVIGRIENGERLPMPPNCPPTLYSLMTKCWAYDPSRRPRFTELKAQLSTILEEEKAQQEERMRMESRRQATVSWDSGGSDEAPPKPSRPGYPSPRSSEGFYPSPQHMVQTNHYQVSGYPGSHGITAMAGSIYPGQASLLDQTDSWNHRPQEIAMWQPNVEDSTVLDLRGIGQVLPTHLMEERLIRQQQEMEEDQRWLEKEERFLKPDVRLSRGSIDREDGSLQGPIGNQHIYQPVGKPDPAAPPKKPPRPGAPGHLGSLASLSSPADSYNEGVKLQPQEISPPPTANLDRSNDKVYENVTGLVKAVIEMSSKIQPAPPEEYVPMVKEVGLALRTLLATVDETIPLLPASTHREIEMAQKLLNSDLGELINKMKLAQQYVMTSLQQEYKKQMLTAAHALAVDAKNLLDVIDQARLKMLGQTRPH
RAC-alpha serine/threonine-protein kinase (Homo sapiens), sequence (P31749 whole entry): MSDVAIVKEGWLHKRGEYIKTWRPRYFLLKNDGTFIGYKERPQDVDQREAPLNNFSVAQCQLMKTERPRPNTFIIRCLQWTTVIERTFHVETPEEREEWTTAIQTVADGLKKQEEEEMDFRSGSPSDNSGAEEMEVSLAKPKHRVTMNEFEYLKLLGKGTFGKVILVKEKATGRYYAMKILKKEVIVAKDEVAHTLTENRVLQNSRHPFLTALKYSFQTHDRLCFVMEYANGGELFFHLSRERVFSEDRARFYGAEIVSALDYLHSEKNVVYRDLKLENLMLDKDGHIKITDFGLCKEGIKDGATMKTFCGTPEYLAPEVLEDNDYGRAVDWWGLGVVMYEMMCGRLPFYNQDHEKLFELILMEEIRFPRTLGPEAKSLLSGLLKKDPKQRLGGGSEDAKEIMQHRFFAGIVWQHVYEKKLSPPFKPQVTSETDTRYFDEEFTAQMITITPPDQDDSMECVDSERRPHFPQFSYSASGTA

inhibition [1]: Active
Activity [24]: inactive
SMILES: COc1cc(O)cc(CCc2ccc(O)c(OC)c2)c1 [GIGANTOL]
inhibition at 5 µM [2]: 30%
fold change (FC) [3]: 0.3
inhibition [4]: Dose-dependent effect
inhibition [5]: tde
inhibition at 10 µM [6]: 50%
inhibition [7]: Active
viability at 500 µM [8]: 20%
Activity [9]: inactive
IC50 [10]: 248 µM
inhibition [11]: Active
fold change (FC) [12]: 0.4
Activity [13]: inactive
inhibition [14]: Dose-dependent effect
Activity [15]: Active
Activity [16]: inactive
inhibition at 20 µM [17]: 70%
Activity [18]: inactive
Activity [19]: Non-toxic
inhibition [20]: Active
inhibition [21]: tde
viability at 50 µM [22]: 83%
fold change (FC) [23]: 0.7
inhibition [25]: Active
inhibition [26]: Active
inhibition [27]: Active
Activity [28]: inactive
viability at 100 µM [29]: 80%

Reference: ChEMBL document CHEMBL3297714, “Gigantol, a bibenzyl from Dendrobium draconis, inhibits the migratory behavior of non-small cell lung cancer cells” (J Nat Prod, 2014)
